Reference: ChEMBL document CHEMBL1126276, “Synthesis and antimalarial properties of 1-imino derivatives of 7-chloro-3-substituted-3,4-dihydro-1,9(2H,10H)-acridinediones and related structures” (J Med Chem, 1992)

What was measured:
Plasmodium berghei [1] = test: Antimalarial activity in Plasmodium berghei infected mice (Mus musculus) after 160 mg/kg subcutaneous dose; format: functional
Procedure, shortened: (§1)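 […] in mice infected with a normal drug-sensitive P. berghei strain. Compound dissolved or suspended in sesame or peanut oil, given as a single subcutaneous dose 72 h postinfection.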

Plasmodium berghei [2] = test: (§2) Antimalarial activity in Plasmodium berghei infected mice (Mus musculus) after 40 mg/kg subcutaneous dose; format: functional; procedure, shortened: as §1
Plasmodium berghei [3] = test: Antimalarial activity Plasmodium berghei infected mice (Mus musculus) after 640 mg/kg subcutaneous dose; format: functional; procedure, shortened: as §1
Plasmodium berghei [4] = test: Antimalarial activity was measured against mice (Mus musculus) infected with Plasmodium berghei by subcutaneous administration of 640 mg/kg dose; format: organism-based; parameters: dose 640 mg/kg, route subcutaneous; settings: in vivo, sc; procedure, shortened: as §1
Plasmodium berghei [5] = test: Antimalarial activity was measured against mice (Mus musculus) infected with Plasmodium berghei by subcutaneous administration of 160 mg/kg dose; format: organism-based; parameters: dose 160 mg/kg, route subcutaneous; settings: in vivo, sc; procedure, shortened: as §1
Plasmodium berghei [6] = test: Antimalarial activity in Plasmodium berghei infected mice (Mus musculus) after subcutaneous 160 mg/kg dose; format: functional
Procedure, shortened: (§3)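 Normal drug-sensitive P. berghei strain in mice. Compound dissolved or suspended in sesame or peanut oil, given parenterally as a single subcutaneous dose 72 h postinfection.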

Plasmodium berghei [7] = test: (§4) Antimalarial activity in Plasmodium berghei infected mice (Mus musculus) after 20 mg/kg subcutaneous dose; format: functional; procedure, shortened: as §1
Plasmodium berghei [8] = test: as §4; format: functional; procedure, shortened: as §3; remark: listed apart in the source
Plasmodium berghei [9] = test: (§5) Antimalarial activity in Plasmodium berghei infected mice (Mus musculus) after 80 mg/kg subcutaneous dose; format: functional; procedure, shortened: as §3
Plasmodium berghei [10] = test: Antimalarial activity in Plasmodium berghei infected mice (Mus musculus) after 320 mg/kg subcutaneous dose; format: functional; procedure, shortened: as §1
Plasmodium berghei [11] = test: as §2; format: functional; procedure, shortened: as §3; remark: listed apart in the source
Plasmodium berghei [12] = test: Antimalarial activity in Plasmodium berghei infected mice (Mus musculus) after subcutaneous 320 mg/kg dose; format: functional; procedure, shortened: as §3
Plasmodium berghei [13] = test: Antimalarial activity was measured against mice (Mus musculus) infected with Plasmodium berghei by subcutaneous administration of 40 mg/kg dose; format: organism-based; parameters: dose 40 mg/kg, route subcutaneous; settings: in vivo, sc; procedure, shortened: as §1
Plasmodium berghei [14] = test: as §5; format: functional; procedure, shortened: as §1; remark: listed apart in the source
Plasmodium berghei [15] = test: Antimalarial activity in Plasmodium berghei infected mice (Mus musculus) after subcutaneous 640 mg/kg dose; format: functional; procedure, shortened: as §3
Plasmodium berghei [16] = test: Antimalarial activity was measured against mice (Mus musculus) infected with Plasmodium berghei by subcutaneous administration of 320 mg/kg dose; format: organism-based; parameters: dose 320 mg/kg, route subcutaneous; settings: in vivo, sc; procedure, shortened: as §1

SMILES	Delta mean survival time (Plasmodium berghei [2])	No. of toxic deaths (Plasmodium berghei [4])	No. of toxic deaths (Plasmodium berghei [5])	No. of cured mice (Plasmodium berghei [9])	No. of cured mice (Plasmodium berghei [11])	No. of cured mice (Plasmodium berghei [6])	Delta mean survival time (Plasmodium berghei [7])	No. of cured mice (Plasmodium berghei [12])	No. of cured mice (Plasmodium berghei [8])	No. of cured mice (Plasmodium berghei [15])	No. of toxic deaths (Plasmodium berghei [16])	also measured
CCc1ccc2nc3c(c(O)c2c1)/C(=N/CCCN(C)C)CC(c1ccc(C(F)(F)F)cc1)C3 (centres undefined)	0.6	4	1									Delta mean survival time (Plasmodium berghei [1]): 1.9; Delta mean survival time (Plasmodium berghei [3]): 1.4
CC1/C(=N\CCCN(C)C)c2c(nc3ccc(Cl)cc3c2O)CC1c1ccc(C(F)(F)F)cc1 (stereo in doubt; cis)		1		5	5							No. of cured mice (Plasmodium berghei [6]; 160 mg/kg): 4; Delta mean survival time (Plasmodium berghei [7]; 20 mg/kg): 10.7; No. of cured mice (Plasmodium berghei [8]; 20 mg/kg): 4; Delta mean survival time (Plasmodium berghei [1]): 3; Delta mean survival time (Plasmodium berghei [10]; 320 mg/kg): 3.1; Delta mean survival time (Plasmodium berghei [3]; 640 mg/kg): 2.3
CCN(CC)CCCC/N=C1\CC(c2ccc(C(F)(F)F)cc2)Cc2c1c(=O)c1cc(Cl)ccc1n2O (centres undefined)	10.5	4		5	4	5	14	4	2			
CN(C)CCC/N=C1\CC2(CCCCC2)Cc2c1c(=O)c1cc(Cl)ccc1n2O		5	5									No. of toxic deaths (Plasmodium berghei [13]): 5
CCN(CC)CC(C)(C)C/N=C1\CC(c2ccc(C(F)(F)F)cc2)Cc2c1c(=O)c1cc(Cl)ccc1n2O (centres undefined)	11.2	2		4	3	5	13	5	3	3		Delta mean survival time (Plasmodium berghei [14]): 12.5
CN(C)CCC/N=C1\CC(c2ccc(C(F)(F)F)cc2)Cc2c1c(=O)c1cc(Cl)ccc1n2O (centres undefined)		5	2	4	5	3		2	5	1	3	
CN(C)CCC/N=C1\CC(c2ccc(Cl)cc2Cl)Cc2c1c(=O)c1cc(Cl)ccc1n2O (centres undefined)		1			5	5	10.6		4	4		
CCn1c2c(c(=O)c3cc(Cl)ccc31)C(=O)CC(c1ccc(C(F)(F)F)cc1)C2 (centres undefined)	0	1	2									Delta mean survival time (Plasmodium berghei [1]): 0; No. of toxic deaths (Plasmodium berghei [13]): 2; Delta mean survival time (Plasmodium berghei [3]): 0
CCN(CC)CC/N=C1\CC(c2ccc(Cl)c(Cl)c2)Cc2nc3ccc(Cl)cc3c(O)c21 (centres undefined)	8			4	4	5	9.3	3	2	5		Delta mean survival time (Plasmodium berghei [14]): 8; Delta mean survival time (Plasmodium berghei [10]): 20
CC1/C(=N\CCCN(C)C)c2c(n(O)c3ccc(Cl)cc3c2=O)CC1c1ccc(Cl)cc1Cl (centres undefined)				4	5	5	11.1	4	1	1		Delta mean survival time (Plasmodium berghei [14]): 16.8; Delta mean survival time (Plasmodium berghei [10]): 2.8; Delta mean survival time (Plasmodium berghei [3]): 1.8
CCN(CC)CC/N=C1\CC(c2ccc(C(F)(F)F)cc2)Cc2c1c(=O)c1cc(Cl)ccc1n2O (centres undefined)	10.8	2	1	5	2	4	10.5	4	1	3	1	
CCN(CC)CC(C)(C)C/N=C1\CC(c2ccc(C(F)(F)F)cc2)Cc2nc3ccc(Cl)cc3c(O)c21 (centres undefined)	10.3			4	2	5	8.6	4	2	4		Delta mean survival time (Plasmodium berghei [14]): 13.6; Delta mean survival time (Plasmodium berghei [10]): 49.6; Delta mean survival time (Plasmodium berghei [3]): 1.3
O=c1c2c(n(O)c3ccc(Cl)cc13)CC(c1ccc(C(F)(F)F)cc1)C/C2=N\CCCN1CCCC1 (centres undefined)	10.8	4		5	2	5	11	3	1	1	1	
COc1ccccc1C1C/C(=N\CCCN(C)C)c2c(n(O)c3ccc(Cl)cc3c2=O)C1 (centres undefined)	0.3	5	5									No. of toxic deaths (Plasmodium berghei [13]): 1
CN(C)CCC/N=C1\CC(c2ccc(C(F)(F)F)cc2)Cc2nc3ccc([N+](=O)[O-])cc3c(O)c21 (centres undefined)	5.4	4		1		4	2.2	3		1	2	Delta mean survival time (Plasmodium berghei [14]): 8.9; Delta mean survival time (Plasmodium berghei [1]): 11.6
CCCCNC(CC)C/N=C1\CC(c2ccc(C(F)(F)F)cc2)Cc2c1c(=O)c1cc(Cl)ccc1n2O (centres undefined)	7.7	1		4	2	5	6	5	2	4		
CN(C)CCC/N=C1\CC(c2ccccc2Cl)Cc2c1c(=O)c1cc(Cl)ccc1n2O (centres undefined)	3	5	1									Delta mean survival time (Plasmodium berghei [1]): 4; No. of toxic deaths (Plasmodium berghei [13]): 2
O=c1c2c(n(O)c3ccc(Cl)cc13)CC(c1cccc(C(F)(F)F)c1)C/C2=N\CCCCCCN1CCCCC1 (centres undefined)	4	5	3			2					5	Delta mean survival time (Plasmodium berghei [14]): 6.4
O=C(O)c1ccc(C2CC(=O)c3c(n(O)c4ccc(Cl)cc4c3=O)C2)cc1 (centres undefined)	-0.1	4	1									Delta mean survival time (Plasmodium berghei [1]): -0.1; Delta mean survival time (Plasmodium berghei [3]): 0.9
O=c1c2c(n(O)c3ccc(Cl)cc13)CC(c1cccc(C(F)(F)F)c1)C/C2=N\CCCCN1CCCC1 (centres undefined)	4.6	5	5								4	Delta mean survival time (Plasmodium berghei [14]): 3.7; Delta mean survival time (Plasmodium berghei [10]): 0.5; No. of toxic deaths (Plasmodium berghei [13]): 3
CN(C)CCC/N=C1\CC(c2ccc(C(F)(F)F)cc2)Cc2nc3ccc(F)cc3c(O)c21 (centres undefined)	14.9	5	4		4	1						
O=c1c2c(n(O)c3ccc(Cl)cc13)CC(c1cccc(C(F)(F)F)c1)C/C2=N\CCCCCN1CCCC1 (centres undefined)	0.6	5	5									No. of toxic deaths (Plasmodium berghei [13]): 4
CN(C)CCC/N=C1\CC(c2ccc(C(F)(F)F)cc2)Cc2nc3ccc(Cl)cc3c(O)c21 (centres undefined)		3	1	5	5	3	10.4	2	3	2	2	
CC1/C(=N\CCCN(C)C)c2c(n(O)c3ccc(Cl)cc3c2=O)CC1c1ccc(C(F)(F)F)cc1 (centres undefined)	10.2	5	5	5	2		8.1				5	
CC1/C(=N\CCCN(C)C)c2c(nc3ccc(Cl)cc3c2O)CC1c1ccc(Cl)cc1Cl (centres undefined)	19.9			5	4	5	0.1	4	3	3		Delta mean survival time (Plasmodium berghei [10]): 3.9; Delta mean survival time (Plasmodium berghei [3]): 2.9
O=c1c2c(n(O)c3ccc(Cl)cc13)CC(c1ccc(C(F)(F)F)cc1)C/C2=N\CCCNCCO (centres undefined)	10.7	4		5	3	5	6.4	4		1	1	
